# Only some compounds are listed: those with a hit (about 4% of all), similar ones and a draw of the others.
# TAAR1 antagonist: human TAAR1 antagonists, primary screen, Fluo-8 calcium fluorescence, CHO RD-HGA16 cells; Trace amine-associated receptor 1 (Homo sapiens), Q96RJ0; antagonist; inhibition, % at 3 µM; 1.5% of 360,000 active;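 active = inhibition above a per-plate cutoff, the mean inhibition of test compounds on that plate plus 3 SD, cut at about 49% in these data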;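 note: 0% = DMSO plus EC80 beta-PEA response and 100% = DMSO alone without agonist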
#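 Assay system: RD-HGA16 CHO cells with stable hTAAR1 and Gα16 / Reagent: EC80 β-phenethylamine stimulus / Doses: 3 µM, single point / Timing: dye loading 75 min at 37 °C, then 30 min room temperature / Measured by: Fluo-8 intracellular calcium dye fluorescence, real-time kinetic reads / Controls: vehicle wells and EC80 agonist wells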
# GPR7 antagonist: GPR7 receptor antagonists, primary screen, cell-based, fluorescence, single concentration | Neuropeptides B/W receptor type 1 (Homo sapiens), P48145 | GPR7-expressing cells, fluorescence antagonist assay | inhibition, % at 4.4 µM | 1.1% of 290,000 active | AID 1861, 2009; in the data active = inhibition above about 16%, passing the limit was not always enough;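 note: cells stimulated with the agonist NPW; 0% = agonist with vehicle and 100% = vehicle without agonist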
# DAGLB inh: DAGLB lipase inhibitors, primary screen, biochemical, fluorescence, HTS. HEK293T DAGLB membrane lysate, EnzChek fluorogenic substrate. AID 504411, 2011. inhibition, % at 5.17 µM. 0.059% of 340,000 active. Diacylglycerol lipase-beta (Homo sapiens), Q8NCG7; in the data active = inhibition above about 34%;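 note: 0% = enzyme with vehicle and 100% = wells lacking enzyme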
# Target sequence (Q8NCG7 whole entry, looked up): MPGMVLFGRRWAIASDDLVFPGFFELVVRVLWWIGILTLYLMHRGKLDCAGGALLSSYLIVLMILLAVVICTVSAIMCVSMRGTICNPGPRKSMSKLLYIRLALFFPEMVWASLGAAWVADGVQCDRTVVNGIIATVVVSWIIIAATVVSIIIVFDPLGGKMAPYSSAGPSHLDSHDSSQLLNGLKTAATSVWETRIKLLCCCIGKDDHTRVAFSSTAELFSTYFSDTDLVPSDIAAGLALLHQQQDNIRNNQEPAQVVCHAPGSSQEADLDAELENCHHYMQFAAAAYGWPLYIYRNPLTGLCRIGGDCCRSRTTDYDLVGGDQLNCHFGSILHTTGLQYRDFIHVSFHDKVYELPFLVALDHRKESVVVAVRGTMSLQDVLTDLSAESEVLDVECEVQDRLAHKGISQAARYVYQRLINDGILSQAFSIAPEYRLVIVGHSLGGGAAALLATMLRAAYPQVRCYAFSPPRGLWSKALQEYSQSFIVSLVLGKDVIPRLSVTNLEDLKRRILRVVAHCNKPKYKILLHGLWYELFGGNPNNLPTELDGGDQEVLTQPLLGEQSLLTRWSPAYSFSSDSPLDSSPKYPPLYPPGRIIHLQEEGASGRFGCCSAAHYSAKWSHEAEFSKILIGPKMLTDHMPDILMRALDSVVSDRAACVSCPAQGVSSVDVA
# MPTP inh: mitochondrial permeability transition pore inhibitors, primary screen, biochemical, isolated mouse mitochondria, absorbance | Ca2+ swelling absorbance, 30 min | inhibition, % at 10 µM | 1.4% of 360,000 active | AID 602449, 2012;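 active = inhibition of 50% or more, scaled per plate between neutral and stimulator controls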;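 note: 0% = DMSO wells given calcium and 100% = 1 mM EGTA wells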
# TAAR1 ag: human TAAR1 agonists, primary screen, Fluo-8 calcium fluorescence, CHO RD-HGA16 cells. Trace amine-associated receptor 1 (Homo sapiens), Q96RJ0. AID 624467, 2012. vehicle wells 0%, saturating PEA agonist 100%. 0.99% of 360,000 active. activation, % at 3 µM;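 active = activation above the mean activation of all test compounds in the run plus 3 SD, cut at about 38% in these data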
#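 Signal – calcium-sensitive Fluo-8 signal, excitation 470-495, emission 515-575 nm · System – RD-HGA16 (CHO) cells co-expressing Gα16 and hTAAR1 · Incubation – 17-24 h seeding, 75 min 37 °C dye, 30 min RT · Compound dosing – 3 µM single concentration · Repeats – no replicates (n 1)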
# TAAR1 nonsel count: nonselective antagonists in TAAR1 counter-screen cells, counter-screen for hTAAR1 antagonist project, cell-based, fluorescence, calcium; shares compounds with TAAR1 antagonist; counterscreen cell line, antagonist mode; inhibition, % at 3 µM; 77% of 2,400 active; AID 651780, 2012; in the data active = inhibition above about 22%;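 note: CHO-Ga16 host cells stimulated with ATP at an EC80 level; 0% = agonist EC80 plus vehicle and 100% = vehicle without agonist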
# TAAR1 ant conf: human TAAR1 antagonists, retest of hits, confirmation, cell-based, fluorescence; inhibition, % at 3 µM; AID 651785, 2012; TAAR1-expressing cells, fluorescence antagonist read-out; shares compounds with TAAR1 antagonist; 40% of 2,400 active; in the data active = inhibition above about 49%;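 note: CHO-Ga16 host cells challenged with agonist PEA near its EC80; 0% = agonist at EC80 plus vehicle and 100% = vehicle with no agonist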
# Ga16 nonsel ag: calcium activation in Ga16-expressing cells, counter-screen for TAAR1 antagonist project, cell-based, fluorescence. shares compounds with TAAR1 antagonist. agonist counterscreen. activation, % at 3 µM. 18% of 2,400 active. AID 651953, 2012; in the data active = activation above about 12%;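 note: 0% = vehicle wells and 100% = saturating stimulus response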
# TAAR1 ag counter: TAAR1 activation by candidate antagonists – cell-based, fluorescence, counter-screen for TAAR1 antagonist project. shares compounds with TAAR1 antagonist. hTAAR1 cell line, agonist mode. activation, % at 3 µM. 2% of 2,400 active. AID 651955, 2012; in the data active = activation above about 37%;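 note: CHO cells stably expressing TAAR1 with calcium dye readout; 0% = DMSO vehicle and 100% = full agonist response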
# * marks the source's active call; other numbers are inactive results; . = no result given.
SMILES,TAAR1 antagonist,GPR7 antagonist,DAGLB inh,MPTP inh,TAAR1 ag,TAAR1 nonsel count,TAAR1 ant conf,Ga16 nonsel ag,TAAR1 ag counter
CC(C)(C)CN1CCN(Cc2cc3ccccc3[nH]2)CC1CCO (centres undefined),-19,-9,-2,0,5,.,.,.,.
CN1CCN(C(=O)c2ccc(NS(=O)(=O)c3cccc([N+](=O)[O-])c3)cc2)CC1,-6,.,-2,-1,3,.,.,.,.
CCOc1ccc(/C=C(\C#N)C(=O)c2c(C)[nH]c3ccccc23)cc1OC,58*,-8,0,-28,2,15,38,5,6
O=C(OCC(=O)N(CCc1ccccc1)Cc1ccccc1)c1ccccc1NCCO,62*,-12,-5,0,5,29*,47,4,3
CC(=O)Nc1cc(-c2cccc(F)c2)cn2c(-c3ccc(S(C)(=O)=O)cc3)cnc12,17,.,.,1,6,.,.,.,.
CCN=C1SC(CC(=O)Nc2ccccc2)C(=O)N1CC (centres undefined),67*,-2,-1,0,20,34*,59*,10,9
Cc1ccccc1-n1nnnc1SCc1csc(-c2ccccc2)n1,70*,12,-9,1,16,28*,43,7,7
C=CCn1c(CSCc2ccc(Cl)cc2)nnc1SCC(=O)NCc1ccccc1,44,17,-3,0,18,.,.,.,.
COc1ccc(C(=O)Nc2nc(CC(=O)NCc3ccc(F)cc3)cs2)cc1,72*,.,0,-2,16,48*,66*,14*,11
CCN(CC)S(=O)(=O)c1cccc(C(=O)OCC(=O)c2ccc3c(c2)NC(=O)CO3)c1,71*,6,2,2,19,42*,61*,15*,12
O=C(Nc1ccc(Cl)c(S(=O)(=O)N2CCOCC2)c1)c1ccc2c(c1)OCO2,66*,.,-1,-2,17,32*,46,15*,12
CC(C)OCCCNC(=O)c1cc(-c2cccs2)nc2ccccc12,57*,-12,-4,1,17,31*,49,7,11
COC(=O)c1cccc(N2C(=O)C[C@](Sc3ccc(C)cc3)(C(=O)OC)[C@H]2c2ccccc2)c1,82*,.,.,0,7,32*,55*,5,2
CCCOc1ccc(-c2c(C(=O)N/N=C/c3ccc(C)cc3)nnn2-c2nonc2N)cc1,-68,-10,.,2,37,.,.,.,.
O=C(C(=O)N1CCN(C(=O)c2cc(C(F)(F)F)cc(C(F)(F)F)c2)CC1)c1cccc(C(F)(F)F)c1,-14,.,.,.,-2,.,.,.,.
O=C(c1ccc(N2CCOCC2)c([N+](=O)[O-])c1)N1CCCCC1,-13,-4,2,0,1,.,.,.,.
O=C(/C=C/c1cn(-c2ccccc2)nc1-c1cccc(Cl)c1)N1CCN(c2ccccn2)CC1,53*,-11,1,-2,0,18,31,3,4
Nc1nonc1-n1nnc(C(=O)N/N=C/c2ccncc2)c1-c1cccs1,-9,0,3,-2,10,.,.,.,.
Cc1cc(Br)c(OCc2ccc(C(=O)N/N=C/c3ccc[nH]3)cc2)c(Br)c1,.,.,-6,4,.,14,.,3,.
Cc1ccc2nc(NC(=O)CSCc3ccccc3)sc2c1,50*,-11,2,3,29,5,41,8,23
COc1ccc(Nc2nc(C(=O)N3CCc4cc(OC)c(OC)cc4C3)cs2)cc1,57*,9,1,1,2,22*,32,5,0
COc1cc(CN2CC(=O)N(c3ccccc3Cl)C2=S)cc(OC)c1OC,75*,-15,-4,1,25,49*,66*,14*,18
CCc1nc(SCC(=O)N2CCN(c3ccccc3)CC2)c2c(=O)n(C)c(=O)n(C)c2n1,.,-6,.,.,.,.,.,.,.
CC(=O)c1c(COC(=O)c2cccc(C)c2)nc2ccccc2[n+]1[O-],50*,-10,-4,0,8,28*,38,8,7
Cc1ccc(C)c(N2CCN(C(=O)CCc3nc(-c4ccccc4Br)no3)CC2)c1,67*,.,-8,1,4,32*,46,6,4
SMILES,TAAR1 antagonist,GPR7 antagonist,DAGLB inh,MPTP inh,TAAR1 ag,TAAR1 nonsel count,TAAR1 ant conf,Ga16 nonsel ag,TAAR1 ag counter
CC(NC(=O)c1cc(COc2ccccc2)on1)c1nccs1 (centres undefined),-11,1,-2,-3,-1,.,.,.,.
O=C(NCCN1C(=O)S/C(=C\c2ccc(F)cc2)C1=O)c1cccc(S(=O)(=O)N2CCOCC2)c1,70*,-6,-1,2,16,43*,60*,15*,13
O=c1cccc(-c2cccc3ccccc23)o1,-12,.,.,0,0,.,.,.,.
Cc1ccc(NC(=O)CN(Cc2ccco2)Cc2ccccc2O)cc1C,52*,-13,-7,4,3,24*,45,5,7
Cc1cccc(Cl)c1NC(=O)NCCCN1CCOCC1,-3,.,.,.,0,.,.,.,.
O=C(NCc1ccc(F)cc1)C1CCCN(S(=O)(=O)c2ccc(-n3cnnn3)cc2)C1 (centres undefined),5,-3,2,0,5,.,.,.,.
CCC(C)Sc1cccc(-c2nc3ccc(Cl)cn3c2NCc2ccccc2)c1 (centres undefined),.,.,-37,7,.,.,.,.,.
